Measured values collected from several papers.
Target: Death-associated protein kinase 1 (DAPK1, Homo sapiens, UniProt P53355)

SMILES | test | conditions | remaining binding
Cc1cnn2ncc(-c3ccnc(N(C)C)n3)c2c1 | binding | 1 µM | 74%
COc1ncc2cc3ccccc3nc2c1C#N | cell-free assay, competition with immobilised ligand | 5 µM | 95%
C[C@@H]1CCN(c2nccc(-c3cnn4ncccc34)n2)C1 | binding | 1 µM | 79%
Nc1ncc2c(n1)-c1c([nH]c3ccc(C#CC4CC4)cc13)CCCC2 | binding, competition with immobilised ligand | 1 µM | 87%
CS(=O)(=O)c1cc(C2(NC(=O)c3cncc4c3cnn4-c3ccc(F)cc3)CC2)ccn1 | cell-free assay, competition with immobilised ligand | 1 µM | 83%
O=C(c1ccc(Nc2nccc(-c3cc4ccccc4s3)n2)cc1)N1CCC(N2CCCC2)CC1 | binding, competition with immobilised ligand | 1 µM | 13%
O=C(NCC1CCOCC1)c1n[nH]cc1NC(=O)c1c(F)cccc1F | binding, competition with immobilised ligand | 1 µM | 96%
CNC(=O)[C@@H]1CC[C@@H](n2c(-c3ccc4cnccc4c3)nc3ccc(C(=O)NCc4cccc(C(N)=O)c4)cc32)C1 | binding, competition with immobilised ligand | 1 µM | 100%
c1ccc(N2CCN(Cc3nc4ccccc4[nH]3)CC2)nc1 | binding, competition with immobilised ligand | 1 µM | 100%
CN(CCCC(F)(F)F)c1nccc(-c2cnn3ncccc23)n1 | binding | 1 µM | 100%
O=C1CCc2cc(Nc3cc(OC4CCOCC4)c([N+](=O)[O-])cc3Cl)ccc2N1 | cell-free assay, competition with immobilised ligand | 1 µM | 90%
c1cnn2ncc(-c3ccnc(N4CCC45COC5)n3)c2c1 | binding | 1 µM | 79%
CC(=O)N1CCC(c2ccc(C(=O)NC3=NCCN3)cc2C(F)(F)F)CC1 | cell-free assay, competition with immobilised ligand | 1 µM | 100%
O=C(c1ccc(Nc2ncc(Cl)c(-c3ccc(Cl)s3)n2)cc1)N1CCC(N2CCCC2)CC1 | binding, competition with immobilised ligand | 1 µM | 17%
C=CC(=O)N1CCC(C(=O)NCC(=O)N2CCN(c3nc(-c4cnc(N)nc4C(F)F)nc(N4CCOCC4)n3)CC2)CC1 | binding, competition with immobilised ligand | 1 µM | 96%
CNCc1ccccc1-c1csc([C@H](C)Nc2nc(C)nc3cc(OC)c(OC)cc23)c1 | cell-free assay, competition with immobilised ligand | 1 µM | 100%
O=C(c1ccc(Nc2ncc(Cl)c(-c3cc4ccccc4s3)n2)cc1)N1CCC(N2CCCC2)CC1 | binding, competition with immobilised ligand | 1 µM | 20%
CN(C)c1ncc(F)c(-c2cnn3ncccc23)n1 | binding | 1 µM | 100%
c1cncc(-c2cccc(Nc3nccc(NC4CCCCC4)n3)c2)c1 | binding, competition with immobilised ligand | 10 µM | 90%
CN(c1nccc(-c2cnn3ncccc23)n1)C1CC1 | binding | 1 µM | 100%
C[C@H](c1ccc(F)cc1)N(Cc1cccc(C(=O)O)c1)C(=O)c1cnc2ccccc2c1 | cell-free assay, competition with immobilised ligand | 1 µM | 97%
